Results published in ChEMBL document CHEMBL4229415, “Design, synthesis and biological evaluation of novel series of 2H-benzo[b][1,4]oxazin-3(4H)-one and 2H-benzo[b][1,4]oxazine scaffold derivatives as PI3Kα inhibitors” (Bioorg Med Chem, 2018).

Columns and labels:
[1] = test system: SNU-638; assay: Antiproliferative activity against human SNU638 cells after 72 hrs by SRB assay; assay type: functional, cell-based; settings: SNU-638, 72 h
[2] = test system: HCT-116; assay: Antiproliferative activity against human HCT116 cells after 72 hrs by SRB assay; assay type: functional, cell-based; settings: HCT-116, 72 h
[3] = test system: MDA-MB-231; assay: Antiproliferative activity against human MDA-MB-231 cells after 72 hrs by SRB assay; assay type: functional, cell-based; settings: MDA-MB-231, 72 h
[4] = molecular target: T1, Phosphatidylinositol 4,5-bisphosphate 3-kinase catalytic subunit alpha isoform (Homo sapiens, UniProt P42336); assay: Inhibition of recombinant human PI3K-alpha using PIP2:3PS as substrate preincubated for 15 mins followed by ATP addition measured after 1 hr by ADP-Glo assay
T1 sequence (P42336 whole entry, canonical isoform): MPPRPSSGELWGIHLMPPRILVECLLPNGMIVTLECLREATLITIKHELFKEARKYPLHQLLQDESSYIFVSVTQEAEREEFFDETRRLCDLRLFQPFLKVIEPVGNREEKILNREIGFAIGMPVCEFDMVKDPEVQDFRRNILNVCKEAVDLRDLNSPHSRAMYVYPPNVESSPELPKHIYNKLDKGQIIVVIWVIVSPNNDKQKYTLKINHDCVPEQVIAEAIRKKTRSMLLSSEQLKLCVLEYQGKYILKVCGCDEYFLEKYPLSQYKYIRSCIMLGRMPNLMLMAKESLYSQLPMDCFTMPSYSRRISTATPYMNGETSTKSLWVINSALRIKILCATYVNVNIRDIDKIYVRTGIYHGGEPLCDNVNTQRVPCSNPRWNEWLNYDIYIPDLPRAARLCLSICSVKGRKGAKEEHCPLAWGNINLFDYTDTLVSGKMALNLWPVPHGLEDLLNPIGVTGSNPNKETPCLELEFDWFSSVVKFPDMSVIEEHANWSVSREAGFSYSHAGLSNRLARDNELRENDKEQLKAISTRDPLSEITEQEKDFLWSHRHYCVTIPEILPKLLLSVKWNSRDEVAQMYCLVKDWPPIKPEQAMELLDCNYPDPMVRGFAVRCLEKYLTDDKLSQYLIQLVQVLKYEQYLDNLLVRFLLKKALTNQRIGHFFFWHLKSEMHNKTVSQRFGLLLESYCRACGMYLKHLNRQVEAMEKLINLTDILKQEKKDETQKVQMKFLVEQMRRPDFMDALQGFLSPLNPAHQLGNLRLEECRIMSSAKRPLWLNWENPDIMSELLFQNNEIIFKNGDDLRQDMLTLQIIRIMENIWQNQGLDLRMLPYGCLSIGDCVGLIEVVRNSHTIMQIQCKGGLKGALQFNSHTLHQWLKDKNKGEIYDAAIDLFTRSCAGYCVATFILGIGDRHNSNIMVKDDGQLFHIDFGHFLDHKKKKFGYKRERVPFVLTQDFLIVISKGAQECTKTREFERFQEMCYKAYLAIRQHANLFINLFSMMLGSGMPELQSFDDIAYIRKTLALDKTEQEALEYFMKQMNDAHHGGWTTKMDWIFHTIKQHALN
Summary of the method: (§1)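 Luminescent ADP-production readout (PI3K-Glo Class I kit). Enzymes p110α/p85α, p110β/p85α, p120γ or p110δ/p85α diluted in reaction buffer with lipid substrate, preincubated with serially diluted compound 15 min at room temperature. ADP-Glo reagent 40 min, then detection reagent 40 min. IC50 by normalized nonlinear dose-response fit.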

[5] = molecular target: Phosphatidylinositol 4,5-bisphosphate 3-kinase catalytic subunit beta isoform (Homo sapiens, UniProt P42338); assay: Inhibition of recombinant human PI3K-beta using PIP2:3PS as substrate preincubated for 15 mins followed by ATP addition measured after 1 hr by ADP-Glo assay; summary of the method: as §1
Chain of Phosphatidylinositol 4,5-bisphosphate 3-kinase catalytic subunit beta isoform (P42338 whole entry, canonical isoform): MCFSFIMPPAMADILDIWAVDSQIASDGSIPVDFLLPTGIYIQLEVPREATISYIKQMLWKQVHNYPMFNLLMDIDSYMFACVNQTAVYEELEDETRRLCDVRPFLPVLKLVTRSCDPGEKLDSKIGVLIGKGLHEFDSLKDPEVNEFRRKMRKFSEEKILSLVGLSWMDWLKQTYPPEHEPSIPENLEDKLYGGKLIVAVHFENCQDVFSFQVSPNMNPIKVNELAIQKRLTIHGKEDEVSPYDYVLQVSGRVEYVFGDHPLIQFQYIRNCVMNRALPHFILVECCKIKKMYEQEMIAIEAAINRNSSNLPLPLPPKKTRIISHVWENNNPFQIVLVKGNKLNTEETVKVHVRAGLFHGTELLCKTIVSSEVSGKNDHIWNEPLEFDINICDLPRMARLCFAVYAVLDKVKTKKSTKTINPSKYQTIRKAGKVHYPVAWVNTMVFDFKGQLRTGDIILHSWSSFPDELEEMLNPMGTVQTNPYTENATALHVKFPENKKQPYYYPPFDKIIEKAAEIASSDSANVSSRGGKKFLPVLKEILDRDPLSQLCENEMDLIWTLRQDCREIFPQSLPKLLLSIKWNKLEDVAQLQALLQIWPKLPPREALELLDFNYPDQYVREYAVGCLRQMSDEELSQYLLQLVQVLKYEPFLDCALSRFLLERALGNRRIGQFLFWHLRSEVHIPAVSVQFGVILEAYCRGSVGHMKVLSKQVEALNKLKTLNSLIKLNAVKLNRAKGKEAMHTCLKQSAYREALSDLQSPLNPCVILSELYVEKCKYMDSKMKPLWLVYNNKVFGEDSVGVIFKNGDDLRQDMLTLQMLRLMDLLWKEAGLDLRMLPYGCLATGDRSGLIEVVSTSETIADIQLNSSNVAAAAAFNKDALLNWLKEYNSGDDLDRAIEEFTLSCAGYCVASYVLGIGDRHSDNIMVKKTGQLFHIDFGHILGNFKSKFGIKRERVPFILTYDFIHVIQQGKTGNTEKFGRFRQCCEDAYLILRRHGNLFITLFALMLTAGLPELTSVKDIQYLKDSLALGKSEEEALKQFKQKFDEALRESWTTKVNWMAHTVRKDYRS

[6] = molecular target: Phosphatidylinositol 4,5-bisphosphate 3-kinase catalytic subunit gamma isoform (Homo sapiens, UniProt P48736); assay: Inhibition of recombinant human PI3K-gamma using PIP2:3PS as substrate preincubated for 15 mins followed by ATP addition measured after 1 hr by ADP-Glo assay; summary of the method: as §1
Chain of Phosphatidylinositol 4,5-bisphosphate 3-kinase catalytic subunit gamma isoform (P48736 whole entry, canonical isoform): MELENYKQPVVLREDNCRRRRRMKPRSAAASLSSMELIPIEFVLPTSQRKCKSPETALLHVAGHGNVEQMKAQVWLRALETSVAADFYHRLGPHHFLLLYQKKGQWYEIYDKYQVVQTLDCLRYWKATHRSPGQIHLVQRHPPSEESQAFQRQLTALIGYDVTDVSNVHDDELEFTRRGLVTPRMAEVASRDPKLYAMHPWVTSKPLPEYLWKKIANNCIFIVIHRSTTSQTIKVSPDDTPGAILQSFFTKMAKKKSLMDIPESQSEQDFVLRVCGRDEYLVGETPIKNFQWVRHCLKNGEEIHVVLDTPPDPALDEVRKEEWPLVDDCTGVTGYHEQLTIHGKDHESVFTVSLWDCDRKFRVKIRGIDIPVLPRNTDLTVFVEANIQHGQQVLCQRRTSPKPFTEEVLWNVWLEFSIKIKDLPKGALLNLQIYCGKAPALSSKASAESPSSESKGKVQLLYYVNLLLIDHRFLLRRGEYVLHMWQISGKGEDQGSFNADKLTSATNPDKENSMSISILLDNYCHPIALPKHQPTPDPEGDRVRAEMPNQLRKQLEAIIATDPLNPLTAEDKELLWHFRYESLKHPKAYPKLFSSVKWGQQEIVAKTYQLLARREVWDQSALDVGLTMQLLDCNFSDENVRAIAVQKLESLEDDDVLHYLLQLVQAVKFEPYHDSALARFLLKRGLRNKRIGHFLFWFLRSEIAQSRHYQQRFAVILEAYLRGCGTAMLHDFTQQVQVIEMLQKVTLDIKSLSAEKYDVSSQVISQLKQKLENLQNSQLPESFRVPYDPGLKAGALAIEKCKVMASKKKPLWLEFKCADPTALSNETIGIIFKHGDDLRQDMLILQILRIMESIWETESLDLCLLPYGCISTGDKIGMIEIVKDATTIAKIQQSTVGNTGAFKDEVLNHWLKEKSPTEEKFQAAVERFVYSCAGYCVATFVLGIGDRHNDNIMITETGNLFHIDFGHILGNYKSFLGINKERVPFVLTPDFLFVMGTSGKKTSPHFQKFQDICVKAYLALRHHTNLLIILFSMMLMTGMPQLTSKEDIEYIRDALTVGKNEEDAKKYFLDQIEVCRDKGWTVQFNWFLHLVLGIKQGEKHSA

[7] = organism: Homo sapiens; assay: Selectivity ratio of IC50 for recombinant human PI3K-beta to IC50 for recombinant human PI3K-alpha
Summary of the method: (§2)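 Ratios derived from isoform IC50 values obtained in the ADP-Glo lipid-kinase assay: each enzyme preincubated 15 min with compound and lipid substrate, reaction started with ATP (250 µM stock), 1 h at room temperature, luminescence read and IC50 fitted by normalized nonlinear regression.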

[8] = organism: Homo sapiens; assay: Selectivity ratio of IC50 for recombinant human PI3K-gamma to IC50 for recombinant human PI3K-alpha; summary of the method: as §2
[9] = molecular target: T2, Phosphatidylinositol 4,5-bisphosphate 3-kinase catalytic subunit delta isoform (Homo sapiens, UniProt O00329); assay: Inhibition of recombinant human PI3K-delta using PIP2:3PS as substrate preincubated for 15 mins followed by ATP addition measured after 1 hr by ADP-Glo assay; summary of the method: as §1
T2 sequence (O00329 whole entry): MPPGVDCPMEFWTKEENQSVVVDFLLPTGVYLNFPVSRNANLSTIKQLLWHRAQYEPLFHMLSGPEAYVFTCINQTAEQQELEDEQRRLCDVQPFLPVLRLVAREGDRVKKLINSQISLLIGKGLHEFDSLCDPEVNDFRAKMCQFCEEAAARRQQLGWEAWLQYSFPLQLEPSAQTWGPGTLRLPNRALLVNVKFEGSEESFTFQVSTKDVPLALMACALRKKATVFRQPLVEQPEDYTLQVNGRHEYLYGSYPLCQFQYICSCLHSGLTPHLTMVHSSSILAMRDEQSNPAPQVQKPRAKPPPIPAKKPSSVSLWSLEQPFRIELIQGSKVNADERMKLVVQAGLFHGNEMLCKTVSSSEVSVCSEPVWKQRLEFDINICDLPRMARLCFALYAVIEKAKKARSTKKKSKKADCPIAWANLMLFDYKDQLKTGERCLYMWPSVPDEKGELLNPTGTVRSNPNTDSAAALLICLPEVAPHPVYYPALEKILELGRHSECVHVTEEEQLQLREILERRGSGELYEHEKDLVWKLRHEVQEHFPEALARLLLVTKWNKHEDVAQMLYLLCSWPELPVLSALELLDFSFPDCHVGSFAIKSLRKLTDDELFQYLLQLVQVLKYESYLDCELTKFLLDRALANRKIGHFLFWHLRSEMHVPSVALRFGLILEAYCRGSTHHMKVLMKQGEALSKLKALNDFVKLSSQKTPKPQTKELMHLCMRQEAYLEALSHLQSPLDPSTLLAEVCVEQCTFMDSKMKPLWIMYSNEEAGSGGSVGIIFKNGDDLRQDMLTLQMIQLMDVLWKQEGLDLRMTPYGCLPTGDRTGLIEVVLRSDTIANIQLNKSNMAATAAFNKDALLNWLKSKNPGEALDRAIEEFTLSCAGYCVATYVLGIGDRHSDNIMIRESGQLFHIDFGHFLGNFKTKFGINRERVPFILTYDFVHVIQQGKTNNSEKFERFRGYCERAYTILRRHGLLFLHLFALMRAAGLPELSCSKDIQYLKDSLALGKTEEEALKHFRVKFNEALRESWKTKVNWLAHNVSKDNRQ

[10] = organism: Homo sapiens; assay: Selectivity ratio of IC50 for recombinant human PI3K-delta to IC50 for recombinant human PI3K-alpha; summary of the method: as §2
[11] = molecular target: T1, Phosphatidylinositol 4,5-bisphosphate 3-kinase catalytic subunit alpha isoform; assay: Inhibition of PI3K-alpha in human HCT116 cells assessed as reduction in Akt phosphorylation at Thr-308 residue by Western blot analysis; assay type: cell-based
Summary of the method: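 Equal protein amounts separated by 10% SDS-PAGE, transferred to PVDF, probed with the indicated antibodies; β-actin as internal control.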

[12] = test system: MRC5; assay: Antiproliferative activity against human MRC5 cells after 72 hrs by SRB assay; assay type: cell-based; settings: MRC5, 72 h
Summary of the method: (§3)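 Normal human cells (MRC5, HUVEC) exposed to graded compound concentrations for 72 h at 37 °C, 5% CO2, fixed with 10% TCA and stained by SRB. IC50 obtained by non-linear regression of percent growth against concentration.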

[13] = test system: HUVEC; assay: Antiproliferative activity against HUVEC after 72 hrs by SRB assay; assay type: cell-based; settings: Homo sapiens; summary of the method: as §3

Row | Compound | IC50 [1] [µM] | IC50 [2] [µM] | IC50 [3] [µM] | also measured
1 | CCCCS(=O)(=O)Nc1cc(-c2ccc3c(c2)N(CCCN2CCOCC2)C(=O)CO3)cnc1OC | 5.01 | 4.62 | 4.23 | –
2 | Cn1c(=O)n(-c2ccc(C(C)(C)C#N)cc2)c2c3cc(-c4cnc5ccccc5c4)ccc3ncc21 [DACTOLISIB] | – | – | 0.56 | –
3 | COc1ncc(-c2ccc3c(c2)N(CCN2CCOCC2)C(=O)CO3)cc1NS(=O)(=O)c1ccc(F)cc1F | 2.38 | 2.4 | 1.82 | –
4 | CCCCS(=O)(=O)Nc1cc(-c2ccc3c(c2)N(CCCn2cccn2)C(=O)CO3)cnc1OC | 36.2 | 33.6 | 37.9 | –
5 | COc1ncc(-c2ccc3c(c2)N(CCC(=O)N2CCOCC2)C(=O)CO3)cc1NS(=O)(=O)c1ccc(F)cc1F | 5.77 | 3.18 | 3.26 | –
6 | CCOC(=O)CN1CCN(C2=Nc3cc(-c4cnc(OC)c(NS(=O)(=O)c5ccc(F)cc5F)c4)ccc3OC2)CC1 | 21.4 | 14.5 | 17.2 | –
7 | CCCCS(=O)(=O)Nc1cc(-c2ccc3c(c2)N(CCCn2ccccc2=O)C(=O)CO3)cnc1OC | 44.3 | 42.6 | 47.9 | –
8 | COc1ncc(-c2ccc3c(c2)N(Cc2ccc(F)cc2)C(=O)CO3)cc1NS(=O)(=O)c1ccc(F)cc1F | 7.84 | 1.24 | 4.98 | –
9 | COc1ncc(-c2ccc3c(c2)N=C(N2CCN(CCO)CC2)CO3)cc1NS(=O)(=O)c1ccc(F)cc1F | 7.39 | 6.18 | 8.26 | –
10 | COc1ncc(-c2ccc3c(c2)N(CCCN2CCOCC2)C(=O)CO3)cc1NS(=O)(=O)c1ccc(F)cc1F | 0.52 | 0.58 | 0.49 | IC50 [4]: 26.7 nM; IC50 [5]: 382 nM; IC50 [6]: 185 nM; Ratio IC50 [7]: 14.3; Ratio IC50 [8]: 7; IC50 [9]: 425 nM; Ratio IC50 [10]: 15.9; inhibition [11]: Dose-dependent effect; IC50 [12]: 32.8 µM; IC50 [13]: 15.6 µM
11 | COC(=O)CCN1CCN(C2=Nc3cc(-c4cnc(OC)c(NS(=O)(=O)c5ccc(F)cc5F)c4)ccc3OC2)CC1 | 24.9 | 18.6 | 22.8 | –
12 | CCCCS(=O)(=O)Nc1cc(-c2ccc3c(c2)N(CCCN(CC)CC)C(=O)CO3)cnc1OC | 17.6 | 14.6 | 13.8 | –
13 | CCCCS(=O)(=O)Nc1cc(-c2ccc3c(c2)N(CCC(=O)N2CCOCC2)C(=O)CO3)cnc1OC | 41.9 | 23.5 | 43.8 | –
14 | CCCCS(=O)(=O)Nc1cc(-c2ccc3c(c2)N(CCCn2ccnc2)C(=O)CO3)cnc1OC | 32.7 | 32.9 | 40.4 | –
15 | CCCCS(=O)(=O)Nc1cc(-c2ccc3c(c2)N(CCCN(C)C)C(=O)CO3)cnc1OC | 8.97 | 8.43 | 9.35 | –
16 | COc1ncc(-c2ccc3c(c2)N(Cc2ccncc2)C(=O)CO3)cc1NS(=O)(=O)c1ccc(F)cc1F | 6.96 | 2.22 | 5.49 | –
17 | COc1ncc(-c2ccc3c(c2)N=C(N2CCN(CCCO)CC2)CO3)cc1NS(=O)(=O)c1ccc(F)cc1F | 4.97 | 3.26 | 4.78 | –
18 | CCCCS(=O)(=O)Nc1cc(-c2ccc3c(c2)N(CCN2CCOCC2)C(=O)CO3)cnc1OC | 20.4 | 15.8 | 19.5 | –
19 | CCCCS(=O)(=O)Nc1cc(-c2ccc3c(c2)N(Cc2ccncc2)C(=O)CO3)cnc1OC | 46.5 | 41.4 | 37.9 | –
20 | COc1ncc(-c2ccc3c(c2)N(CCCn2ccccc2=O)C(=O)CO3)cc1NS(=O)(=O)c1ccc(F)cc1F | 6.76 | 4.23 | 12.4 | –
